{"source": "the RNAGym collection of RNA variant scans (doi:10.1038/nmeth.2970)", "parents": {"B1": {"name": "NELF-E aptamer (parent)", "chain": "CCCAACGACUGCCGAGCGAGAUUACGCUUGAGCGCCCCACUGAGGAUGCCCACGGGCGAUUGGGGCACGG"}}}
{"variants_of": "B1", "experiment": "HiTS-RAP", "conditions": "with NELF-E (Drosophila)", "how_it_was_run": "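Kd came from weighted Hill fits to the first binding curve, with intensities normalised to sequencing intensity and averaged per sequence, keeping only fits whose variance was below 1,000,000. That curve was imaged on an Illumina GAIIx flowcell, where sequenced aptamer DNA templates with a T7 promoter and ter site had been transcribed in situ by T7 RNA polymerase and halted by GST-Tus (30 minutes, 37°C). Before each image, clusters equilibrated for 30 minutes at room temperature with NELF-E-mOrange at 0.064 to 1000 nM in HEPES binding buffer.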", "units": {"Kd": "nM"}}
{"variant": "CCCAACGUCUGCCGAGCGAGAUUACGCUGGAGCGCCCCACUGAGGAUGCCCACGGGCGAUUGGGGCACGG", "note": "[A8U U29G]", "Kd": 5.87}
{"variant": "CCCAACUACUGCCGAGCGAGAUUUCGCUUGAGCGCCCCACUGAGGAUGCCCACGGGCGAUUGGGGCACGG", "note": "[G7U A24U]", "Kd": 6.81}
{"variant": "CCCAACGACUGCCGAGCGAGAUUACGCUUGAGCGCCCUACGGAGGAUGCCCACGGGCGAUUGGGGCACGG", "note": "[C38U U41G]", "Kd": 7.77}
{"variant": "CCCAACGACUGCCAAGCGAGAUUACGCUAGAGCGCCCCACUGAGGAUGCCCACGGGCGAUUGGGGCACGG", "note": "[G14A U29A]", "Kd": 4.86}
{"variant": "CCCAACGCCGGCCGAGCGAGAUUACGCUUGAGCGCCCCACUGAGGAUGCCCACGGGCGAUUGGGGCACGG", "note": "[A8C U10G]", "Kd": 6.49}
{"variant": "CCCUACGACUGCCGAGCGAGAUUACGCUUGAGCGCCCCACGGAGGAUGCCCACGGGCGAUUGGGGCACGG", "note": "[A4U U41G]", "Kd": 6.46}
{"variant": "CCCAACGUCGGCCGAGCGAGAUUACGCUUGAGCGCCCCACUGAGGAUGCCCACGGGCGAUUGGGGCACGG", "note": "[A8U U10G]", "Kd": 5.41}
{"variant": "CCCAACGACUGCCGAGCGAGAUGACGCUUGAGCGCCCCACUGAGGAUGUCCACGGGCGAUUGGGGCACGG", "note": "[U23G C49U]", "Kd": 15.6}
{"variant": "CCCGUCGACUGCCGAGCGAGAUUACGCUUGAGCGCCCCACUGAGGAUGCCCACGGGCGAUUGGGGCACGG", "note": "[A4G A5U]", "Kd": 5.91}
{"variant": "CCCAACGACUGCCGAGCGAGAUUACGCUUGAGCGCCCAACUGAGGAUGCCCACGGGCGAUUGGGGCACGG", "note": "[C38A]", "Kd": 31.4}
{"variant": "CCCAACGACUGCCGAGCGAGAUUACGCUUGGGCGCCCCACUGAGGAUGCCCACGGGCGAUUGGAGCACGG", "note": "[A31G G64A]", "Kd": 10.8}
{"variant": "CCCAACGACUGCCGAUCGGGAUUACGCUUGAGCGCCCCACUGAGGAUGCCCACGGGCGAUUGGGGCACGG", "note": "[G16U A19G]", "Kd": 6.97}
{"variant": "CCCAACGACUGCCGAGGGAAAUUACGCUUGAGCGCCCCACUGAGGAUGCCCACGGGCGAUUGGGGCACGG", "note": "[C17G G20A]", "Kd": 5.92}
{"variant": "CCCAACGACUGCCGAGCGAGAUUACGCUGGAGCGCCCCACUGAAGAUGCCCACGGGCGAUUGGGGCACGG", "note": "[U29G G44A]", "Kd": 94.7}
{"variant": "CCCUACGAGUGCCGAGCGAGAUUACGCUUGAGCGCCCCACUGAGGAUGCCCACGGGCGAUUGGGGCACGG", "note": "[A4U C9G]", "Kd": 5.93}
{"variant": "CCCAACGGCUGCCGAGCGAGAUUACGCUUGAGUGCCCCACUGAGGAUGCCCACGGGCGAUUGGGGCACGG", "note": "[A8G C33U]", "Kd": 5.16}
{"variant": "CCCGACGACUGCCGAGCGAGAUUACGCUUGAGCGCCCCACUGAGGAUGUCCACGGGCGAUUGGGGCACGG", "note": "[A4G C49U]", "Kd": 20.8}
{"variant": "CCCAAGGACUGCCGAGCGAGAUUACGCUGGAGCGCCCCACUGAGGAUGCCCACGGGCGAUUGGGGCACGG", "note": "[C6G U29G]", "Kd": 4.97}
{"variant": "CCCAGCGACUGCCGAGCGAAAUUACGCUUGAGCGCCCCACUGAGGAUGCCCACGGGCGAUUGGGGCACGG", "note": "[A5G G20A]", "Kd": 6.58}
{"variant": "CCCAACGAGUGCCGAGCGAGAUUACGCUUGAGCGCCCCACUGAGGAUGCCCACGGGCGAUUUGGGCACGG", "note": "[C9G G62U]", "Kd": 10}
{"variant": "CCCAAGGACUGCCGAGCGAGAUUACGCUUGAGCGCCCCGCUGAGGAUGCCCACGGGCGAUUGGGGCACGG", "note": "[C6G A39G]", "Kd": 9.71}
{"variant": "CCCAACGACUGCCGAGCGAGAUGUCGCUUGAGCGCCCCACUGAGGAUGCCCACGGGCGAUUGGGGCACGG", "note": "[U23G A24U]", "Kd": 6.08}
{"variant": "CCCAACGACUGCCGAGCGAGAUGGCGCUUGAGCGCCCCACUGAGGAUGCCCACGGGCGAUUGGGGCACGG", "note": "[U23G A24G]", "Kd": 5.97}
{"variant": "CCCCACGACUGCCGAGCGAGAUUGCGCUUGAGCGCCCCACUGAGGAUGCCCACGGGCGAUUGGGGCACGG", "note": "[A4C A24G]", "Kd": 7.08}
{"variant": "CCCAACGGCUGCCGAGCGAGAUUACACUUGAGCGCCCCACUGAGGAUGCCCACGGGCGAUUGGGGCACGG", "note": "[A8G G26A]", "Kd": 4.49}
{"variant": "CCCAACGAGUGCCGAGCGAGAUUACGCUUGAGCGCCCCACUGAGGUUGCCCACGGGCGAUUGGGGCACGG", "note": "[C9G A46U]", "Kd": 68.3}
{"variant": "CCCAACGAGUGCCGAGCGAGAUUACGCUUGAGCGCCCCACUGAGGGUGCCCACGGGCGAUUGGGGCACGG", "note": "[C9G A46G]", "Kd": 47.4}
{"variant": "CCCAACGACUGCCGAGCGAGAUUACGCUUGAGCGCCCCACGAAGGAUGCCCACGGGCGAUUGGGGCACGG", "note": "[U41G G42A]", "Kd": 23.5}
{"variant": "CCCAACGACUGCCGAGCGAGAUGACGCUUGAGCGCCCCACUGAGGAUGCACACGGGCGAUUGGGGCACGG", "note": "[U23G C50A]", "Kd": 16.7}
{"variant": "CCCAACGACUGCCGAGCGAGAUUACGCUUGAGCGCCCCACUGAGGGUGCCCACAGGCGAUUGGGGCACGG", "note": "[A46G G54A]", "Kd": 129}
{"variant": "CCCAACGACUGCCGAGCGAGAUUGCGCUUGAGCGCCCCACUGAGGAGGCCCACGGGCGAUUGGGGCACGG", "note": "[A24G U47G]", "Kd": 7.22}
{"variant": "CCCAACGACGGCCGAGCGAGAUUACGCUUGAGCGCCCCACUGAGGAUGCCCACGGGCGAAUGGGGCACGG", "note": "[U10G U60A]", "Kd": 8.76}
{"variant": "CCCAACGACUGCCGAGCGAGAUUACGCUUGAGCGCCCCACCGAGGAUGCCCACAGGCGAUUGGGGCACGG", "note": "[U41C G54A]", "Kd": 103}
{"variant": "CCCAACGACUGGCGAGCGAGAUUAGGCUUGAGCGCCCCACUGAGGAUGCCCACGGGCGAUUGGGGCACGG", "note": "[C12G C25G]", "Kd": 4.47}
{"variant": "CCCAACGACUGCCGAGCGAUAUUACGCUUGAGCGCCCCACUGAGGGUGCCCACGGGCGAUUGGGGCACGG", "note": "[G20U A46G]", "Kd": 47.1}
{"variant": "CCCAACGACUGACGAGCGAGAGUACGCUUGAGCGCCCCACUGAGGAUGCCCACGGGCGAUUGGGGCACGG", "note": "[C12A U22G]", "Kd": 4.37}
{"variant": "CCCAACGAGAGCCGAGCGAGAUUACGCUUGAGCGCCCCACUGAGGAUGCCCACGGGCGAUUGGGGCACGG", "note": "[C9G U10A]", "Kd": 6.51}
{"variant": "CCCAACGACUGGCGAGCGAGUUUACGCUUGAGCGCCCCACUGAGGAUGCCCACGGGCGAUUGGGGCACGG", "note": "[C12G A21U]", "Kd": 6.04}
